Results: ChEMBL document CHEMBL1131317, “Antitumor agents. 181. Synthesis and biological evaluation of 6,7,2',3',4'-substituted-1,2,3,4-tetrahydro-2-phenyl-4-quinolones as a new class of antimitotic antitumor agents” (J Med Chem, 1998)
In brackets after ≈: the same amount, converted by molar mass.

What was measured:
[1] = molecular target: Tubulin (Bos taurus, UniProt Q6B856+Q862L2+Q862F3); assay: Inhibition of bovine brain tubulin polymerization (ITP).
[2] = test system: KB; assay: Cytotoxicity against human epidermoid carcinoma of the nasopharyngeal cells (KB) using SRB assay.; type: functional; conditions: read-out: ED50 (the source's name)
Method in brief: (§1)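 Cells grown at 37 °C in RPMI-1640 with 10% FBS and 100 µg/mL kanamycin, humidified 5% CO2. Seeding density set per line so control A562 reads 1-2.5. Drug given from DMSO stocks, final DMSO ≤2% (v/v), for 3 days. SRB stain, absorbance at 562 nm. […] Triplicates.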

[3] = test system: MCF7; assay: Cytotoxicity against human breast cancer cells (MCF-7) using SRB assay.; type: functional; conditions: read-out: ED50 (the source's name); method in brief: as §1
[4] = test system: CAKI-1; assay: Cytotoxicity against human renal cancer cells (CAKI-1) using SRB assay.; type: functional; conditions: read-out: ED50 (the source's name); method in brief: as §1
[5] = test system: A549; assay: Cytotoxicity against human lung carcinoma cells (A-549) using SRB assay.; type: functional; conditions: read-out: ED50 (the source's name); method in brief: as §1
[6] = test system: HCT-8; assay: Cytotoxicity against human ileocecal carcinoma cells (HCT-8) using SRB assay.; type: functional; conditions: read-out: ED50 (the source's name); method in brief: as §1
[7] = molecular target: T1, Tubulin (Bos taurus) (UniProt Q6B856+Q862L2+Q862F3); assay: % inhibition of [3H]colchicine binding to bovine brain tubulin at a concentration of 5 uM
Method in brief: (§2)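 [3H]colchicine at 5 µM incubated with 1 µM tubulin. Inhibitor present at the stated concentration (5 or 1 µM). Result given as % inhibition of colchicine binding ± SD.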

[8] = test system: SK-MEL-2; assay: The compound was tested for the cytotoxicity for the cell lines of human melanoma cancer (SKMEL-2) using SRB assay.; type: functional; conditions: read-out: ED50 (the source's name); method in brief: as §1
[9] = molecular target: T1, Tubulin (Bos taurus); assay: The compound was tested for the % inhibition of [3H]colchicine binding to bovine brain tubulin at a concentration of 1 uM; method in brief: as §2

| SMILES | IC50 [1] | EC50 [2] | EC50 [3] | EC50 [4] | EC50 [5] | EC50 [6] | inhibition [7] | EC50 [8] | inhibition [9] |
| --- | --- | --- | --- | --- | --- | --- | --- | --- | --- |
| O=C1C[C@@H](c2ccccc2F)Nc2cc3c(cc21)OCO3 | 560 nM | 0.08 µg/mL (≈ 0.28 µM) | 0.1 µg/mL (≈ 0.351 µM) | 1 µg/mL (≈ 3.51 µM) | 0.18 µg/mL (≈ 0.631 µM) | 0.09 µg/mL (≈ 0.315 µM) | 51% | – | – |
| CC(NC(=O)C(=O)N/N=C1\C[C@H](c2ccccc2F)Nc2cc3c(cc21)OCO3)c1ccccc1 (some centres not stated) | > 40000 nM | 10 µg/mL (≈ 21.1 µM) | 25 µg/mL (≈ 52.7 µM) | 18 µg/mL (≈ 37.9 µM) | 9 µg/mL (≈ 19 µM) | 9 µg/mL (≈ 19 µM) | – | – | – |
| COc1cccc(-c2cc(O)c3cc4c(cc3n2)OCO4)c1 | 740 nM | – | – | – | – | – | 33% | – | – |
| COc1cccc([C@H]2CC(=O)c3ccccc3N2)c1 | 7200 nM | 0.5 µg/mL (≈ 1.97 µM) | 0.6 µg/mL (≈ 2.37 µM) | 3.8 µg/mL (≈ 15 µM) | 0.5 µg/mL (≈ 1.97 µM) | 0.5 µg/mL (≈ 1.97 µM) | – | – | – |
| O=C1CC(c2ccccc2F)Nc2cc3c(cc21)OCO3 (configuration not stated) | 1100 nM | 0.06 µg/mL (≈ 0.21 µM) | 0.06 µg/mL (≈ 0.21 µM) | 1 µg/mL (≈ 3.51 µM) | 0.08 µg/mL (≈ 0.28 µM) | 0.13 µg/mL (≈ 0.456 µM) | – | 0.125 µg/mL (≈ 0.438 µM) | – |
| COc1ccc(C2CC(=O)c3ccccc3N2)cc1 (configuration not stated) | > 40000 nM | > 25 µg/mL | > 25 µg/mL | – | > 25 µg/mL | > 25 µg/mL | – | – | – |
| COc1cccc([C@@H]2CC(=O)c3cc4c(cc3N2)OCO4)c1 | 690 nM | 0.02 µg/mL (≈ 0.0673 µM) | 0.03 µg/mL (≈ 0.101 µM) | 0.25 µg/mL (≈ 0.841 µM) | 0.03 µg/mL (≈ 0.101 µM) | 0.02 µg/mL (≈ 0.0673 µM) | 67% | – | – |
| COc1cccc(-c2cc(O)c3ccccc3n2)c1 | 1500 nM | – | – | – | – | – | – | – | – |
| O=C1CC(c2cccc(F)c2)Nc2cc3c(cc21)OCO3 (configuration not stated) | 750 nM | 0.012 µg/mL (≈ 0.0421 µM) | 0.032 µg/mL (≈ 0.112 µM) | 0.016 µg/mL (≈ 0.0561 µM) | 0.012 µg/mL (≈ 0.0421 µM) | 0.016 µg/mL (≈ 0.0561 µM) | 75% | 0.016 µg/mL (≈ 0.0561 µM) | – |
| COc1cccc([C@H]2C/C(=N\NC(=O)C(=O)NC(C)c3ccccc3)c3ccccc3N2)c1 (some centres not stated) | > 40000 nM | > 25 µg/mL | > 25 µg/mL | > 25 µg/mL | > 25 µg/mL | > 25 µg/mL | – | – | – |
| COc1cccc([C@@H]2CC(=O)c3ccccc3N2)c1 | 1200 nM | 0.12 µg/mL (≈ 0.474 µM) | 0.3 µg/mL (≈ 1.18 µM) | 0.15 µg/mL (≈ 0.592 µM) | 0.15 µg/mL (≈ 0.592 µM) | 0.09 µg/mL (≈ 0.355 µM) | – | – | – |
| COc1cccc(C2CC(=O)c3cc(N4CCCC4)ccc3N2)c1 (configuration not stated) | 660 nM | 0.008 µg/mL (≈ 0.0248 µM) | 0.11 µg/mL (≈ 0.341 µM) | 0.008 µg/mL (≈ 0.0248 µM) | 0.01 µg/mL (≈ 0.031 µM) | 0.016 µg/mL (≈ 0.0496 µM) | 91% | 0.016 µg/mL (≈ 0.0496 µM) | 63% |
| COc1cccc([C@H]2CC(=O)c3cc4c(cc3N2)OCO4)c1 | 2300 nM | 0.07 µg/mL (≈ 0.235 µM) | 0.12 µg/mL (≈ 0.404 µM) | 0.25 µg/mL (≈ 0.841 µM) | 0.09 µg/mL (≈ 0.303 µM) | 0.08 µg/mL (≈ 0.269 µM) | – | – | – |
| O=C1CC(c2ccc(F)cc2)Nc2cc3c(cc21)OCO3 (configuration not stated) | 2000 nM | 0.3 µg/mL (≈ 1.05 µM) | 0.4 µg/mL (≈ 1.4 µM) | 0.8 µg/mL (≈ 2.8 µM) | 1 µg/mL (≈ 3.51 µM) | 0.4 µg/mL (≈ 1.4 µM) | – | 0.2 µg/mL (≈ 0.701 µM) | – |
| O=C1CC(c2ccccc2)Nc2ccccc21 (configuration not stated) [Aza-flavanone] | 2700 nM | 0.07 µg/mL (≈ 0.314 µM) | 0.13 µg/mL (≈ 0.582 µM) | 0.013 µg/mL (≈ 0.0582 µM) | 0.013 µg/mL (≈ 0.0582 µM) | 0.013 µg/mL (≈ 0.0582 µM) | – | 0.13 µg/mL (≈ 0.582 µM) | – |
| COc1cccc(-c2cc(O)c3cccnc3n2)c1 | 790 nM | – | – | – | – | – | 24% | – | – |
| COc1cccc([C@@H]2C/C(=N\NC(=O)C(=O)NC(C)c3ccccc3)c3ccccc3N2)c1 (some centres not stated) | > 40000 nM | 8 µg/mL (≈ 18.1 µM) | 8 µg/mL (≈ 18.1 µM) | 25 µg/mL (≈ 56.5 µM) | 8 µg/mL (≈ 18.1 µM) | 3.8 µg/mL (≈ 8.59 µM) | – | – | – |
| COc1cccc(C2CC(=O)c3ccccc3N2)c1 (configuration not stated) | 3300 nM | 0.11 µg/mL (≈ 0.434 µM) | 0.32 µg/mL (≈ 1.26 µM) | 0.32 µg/mL (≈ 1.26 µM) | 0.23 µg/mL (≈ 0.908 µM) | 0.12 µg/mL (≈ 0.474 µM) | – | 0.2 µg/mL (≈ 0.79 µM) | – |
| COc1cccc(-c2cc(O)c3cc(N4CCCC4)ccc3n2)c1 | 490 nM | – | – | – | – | – | 91% | – | 65% |
| COc1cc2c(c(OC)c1OC)-c1ccc(OC)c(=O)cc1[C@@H](NC(C)=O)CC2 [COLCHICINE] | – | 0.002 µg/mL (≈ 0.00501 µM) | > 0.4 µg/mL | 0.4 µg/mL (≈ 1 µM) | 0.002 µg/mL (≈ 0.00501 µM) | 0.016 µg/mL (≈ 0.0401 µM) | – | 0.008 µg/mL (≈ 0.02 µM) | – |
| O=C1CC(c2cccc(Cl)c2)Nc2ccc(N3CCCC3)cc21 (configuration not stated) | 760 nM | 0.05 µg/mL (≈ 0.153 µM) | 0.31 µg/mL (≈ 0.949 µM) | 0.95 µg/mL (≈ 2.91 µM) | 0.09 µg/mL (≈ 0.275 µM) | 0.09 µg/mL (≈ 0.275 µM) | 89% | 0.08 µg/mL (≈ 0.245 µM) | 63% |
| COc1cccc([C@H]2C/C(=N\NC(=O)C(=O)NC(C)c3ccccc3)c3cc4c(cc3N2)OCO4)c1 (some centres not stated) | > 40000 nM | 12 µg/mL (≈ 24.7 µM) | 6.3 µg/mL (≈ 12.9 µM) | > 25 µg/mL | 11.5 µg/mL (≈ 23.6 µM) | 1.5 µg/mL (≈ 3.08 µM) | – | – | – |
| COc1cccc([C@@H]2C/C(=N\NC(=O)C(=O)NC(C)c3ccccc3)c3cc4c(cc3N2)OCO4)c1 (some centres not stated) | > 40000 nM | 1.8 µg/mL (≈ 3.7 µM) | 3 µg/mL (≈ 6.17 µM) | 12.5 µg/mL (≈ 25.7 µM) | 2.4 µg/mL (≈ 4.93 µM) | 1 µg/mL (≈ 2.06 µM) | – | – | – |
| CC(NC(=O)C(=O)N/N=C1\C[C@@H](c2ccccc2F)Nc2cc3c(cc21)OCO3)c1ccccc1 (some centres not stated) | > 40000 nM | 18 µg/mL (≈ 37.9 µM) | 8.5 µg/mL (≈ 17.9 µM) | > 25 µg/mL | 13 µg/mL (≈ 27.4 µM) | 2.1 µg/mL (≈ 4.43 µM) | – | – | – |
| COc1cccc(C2CC(=O)c3cc4c(cc3N2)OCO4)c1 (configuration not stated) | 820 nM | 0.02 µg/mL (≈ 0.0673 µM) | 0.04 µg/mL (≈ 0.135 µM) | 0.06 µg/mL (≈ 0.202 µM) | 0.04 µg/mL (≈ 0.135 µM) | 0.04 µg/mL (≈ 0.135 µM) | 60% | 0.06 µg/mL (≈ 0.202 µM) | – |
| COc1ccccc1C1CC(=O)c2ccccc2N1 (configuration not stated) | > 40000 nM | 1.8 µg/mL (≈ 7.11 µM) | 6.5 µg/mL (≈ 25.7 µM) | 25 µg/mL (≈ 98.7 µM) | 6 µg/mL (≈ 23.7 µM) | 6 µg/mL (≈ 23.7 µM) | – | 12.5 µg/mL (≈ 49.3 µM) | – |
| O=C1C[C@H](c2ccccc2F)Nc2cc3c(cc21)OCO3 | 12000 nM | 0.43 µg/mL (≈ 1.51 µM) | 0.85 µg/mL (≈ 2.98 µM) | 1.25 µg/mL (≈ 4.38 µM) | 0.6 µg/mL (≈ 2.1 µM) | 0.5 µg/mL (≈ 1.75 µM) | – | – | – |
